Usually IC50 stands for the point on the concentration scale where inhibition reaches its midpoint.

The structures appear in SMILES notation. Numbered stars: 1 amine (or outer) side, 2 acyl side, 3 side chain; on linkers, the order of the positions; unused ones are H or OH. Bridge positions count the residues as written; N and C are the ends. Square brackets hold non-standard residues; d marks the D form. Peptide text beside a SMILES is read from it. Tyr(3-NO2) = N[C@@H](Cc1ccc(O)c([N+](=O)[O-])c1)C(=O)O; X1 = O=C(O)c1cc(C[C@H](N[*:1])C(=O)[*:2])ccc1O; Tyr(3-OMe) = COc1cc(C[C@H](N)C(=O)O)ccc1O; Tyr(3-NH2) = Nc1cc(C[C@H](N)C(=O)O)ccc1O; Dopa = N[C@@H](Cc1ccc(O)c(O)c1)C(=O)O; Gla = N[C@@H](CC(C(=O)O)C(=O)O)C(=O)O; Aad = N[C@@H](CCCC(=O)O)C(=O)O; Ac6c = NC1(C(=O)O)CCCCC1; Ava = NCCCCC(=O)O; βAla = NCCC(=O)O

One experiment deals with MDA-MB-453. Nature of the experiment: cells. Particulars: Homo sapiens.
In turn, `CC(C)C[C@@H]1NC(=O)[C@H](CC(C(=O)O)C(=O)O)NC(=O)C[S+]([O-])C[C@@H](C(N)=O)NC(=O)CCCCNC(=O)[C@H](CC(N)=O)NC(=O)C2(CCCCC2)NC(=O)[C@H](Cc2ccc(O)c(N)c2)NC1=O` (stereo partly drawn) came in with an IC50 of 0.019 µM.

The target in another experiment is Growth factor receptor-bound protein 2 (Homo sapiens, UniProt P62993). Nature of the experiment: Inhibition of recombinant GRB2-SH2 domain.
Sequence of Growth factor receptor-bound protein 2 (P62993 whole entry, the tested form may be a part): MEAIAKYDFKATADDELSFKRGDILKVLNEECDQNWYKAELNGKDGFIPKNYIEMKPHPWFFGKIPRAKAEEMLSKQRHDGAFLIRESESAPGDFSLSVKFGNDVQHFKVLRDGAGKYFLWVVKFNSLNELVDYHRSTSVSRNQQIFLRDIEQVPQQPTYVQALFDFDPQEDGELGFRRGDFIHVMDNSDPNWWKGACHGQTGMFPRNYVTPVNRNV
Conditions: not given
In outline: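 Competitive SPR (BIAcore 3000): inhibitor premixed with recombinant Grb2-SH2 protein; binding at equilibrium measured to immobilized biotinylated SHC pTyr317 phosphopeptide (biotinyl-DDPS-pY-VNVQ). IC50 = concentration giving half-maximal competition; mean of at least two independent experiments.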
Take `CC(C)C[C@@H]1NC(=O)[C@H](CCCC(=O)O)NC(=O)CSC[C@@H](C(N)=O)NC(=O)CCCCNC(=O)[C@H](CC(N)=O)NC(=O)C2(CCCCC2)NC(=O)[C@H](Cc2ccc(O)cc2)NC1=O` ({CH2CO}-[Aad]LY[Ac6c]N[Ava]C-NH2; thioether N-7): the IC50 was 93 µM.

As to `CC(C)C[C@@H]1NC(=O)[C@H](CC(C(=O)O)C(=O)O)NC(=O)C[S+]([O-])C[C@H](C(N)=O)NC(=O)[C@H](CC(N)=O)NC(=O)C2(CCCCC2)NC(=O)[C@H](Cc2ccc(O)c(N)c2)NC1=O` (stereo partly drawn), the concentration for half-maximal inhibition (IC50) came out at 200 µM.

On to `CC(C)C[C@@H]1NC(=O)[C@H](CCCC(=O)O)NC(=O)C[S+]([O-])C[C@H](C(N)=O)NC(=O)CCCCNC(=O)[C@H](CC(N)=O)NC(=O)C2(CCCCC2)NC(=O)[C@H](Cc2ccc(O)c(N)c2)NC1=O` (stereo partly drawn), for which the IC50 turned out to be 14 µM.

As to `CC(C)C[C@@H]1NC(=O)[C@H](CCCC(=O)O)NC(=O)CSC[C@@H](C(N)=O)NC(=O)CCCCNC(=O)[C@H](CC(N)=O)NC(=O)C2(CCCCC2)NC(=O)[C@H](Cc2ccc(O)c(N)c2)NC1=O` ({CH2CO}-[Aad]L[Tyr(3-NH2)][Ac6c]N[Ava]C-NH2; thioether N-7), the 50% inhibitory concentration (IC50) worked out at 8.9 µM.

With `CC(C)C[C@@H]1NC(=O)[C@H](CCCC(=O)O)NC(=O)C[S+]([O-])C[C@@H](C(N)=O)NC(=O)CCCCNC(=O)[C@H](CC(N)=O)NC(=O)C2(CCCCC2)NC(=O)[C@H](Cc2ccc(O)c(O)c2)NC1=O` (stereo partly drawn), the IC50 came to 87 µM.

Consider `CC(C)C[C@@H]1NC(=O)[C@H](CCCC(=O)O)NC(=O)CSC[C@@H](C(N)=O)NC(=O)CCCCNC(=O)[C@H](CC(N)=O)NC(=O)C2(CCCCC2)NC(=O)[C@H](Cc2ccc(O)c(O)c2)NC1=O` ({CH2CO}-[Aad]L[Dopa][Ac6c]N[Ava]C-NH2; thioether N-7), for which the IC50 is 135 µM.

Turning to `CC(C)C[C@@H]1NC(=O)[C@H](CCCC(=O)O)NC(=O)C[S+]([O-])C[C@@H](C(N)=O)NC(=O)CCCCNC(=O)[C@H](CC(N)=O)NC(=O)C2(CCCCC2)NC(=O)[C@H](Cc2ccc(O)c(N)c2)NC1=O` (stereo partly drawn), the IC50 is 3.9 µM.

Regarding `CC(C)C[C@@H]1NC(=O)[C@H](CCCC(=O)O)NC(=O)C[S+]([O-])C[C@H](C(N)=O)NC(=O)CCCCNC(=O)[C@H](CC(N)=O)NC(=O)C2(CCCCC2)NC(=O)[C@H](Cc2ccc(O)cc2)NC1=O` (stereo partly drawn), the IC50 turned out to be 1000 µM.

For `CC(C)C[C@@H]1NC(=O)[C@H](CC(C(=O)O)C(=O)O)NC(=O)CSC[C@@H](C(N)=O)NC(=O)CCCCNC(=O)[C@H](CC(N)=O)NC(=O)C2(CCCCC2)NC(=O)[C@H](Cc2ccc(O)c(N)c2)NC1=O` ({CH2CO}-[Gla]L[Tyr(3-NH2)][Ac6c]N[Ava]C-NH2; thioether N-7), the 50% inhibitory concentration (IC50) turned out to be 0.19 µM.

With `CC(C)C[C@@H]1NC(=O)[C@H](CCCC(=O)O)NC(=O)C[S+]([O-])C[C@@H](C(N)=O)NC(=O)CCCCNC(=O)[C@H](CC(N)=O)NC(=O)C2(CCCCC2)NC(=O)[C@H](Cc2ccc(O)cc2)NC1=O` (stereo partly drawn), the IC50 was 77 µM.

Regarding `CC(C)C[C@@H]1NC(=O)[C@H](CCCC(=O)O)NC(=O)C[S+]([O-])C[C@H](C(N)=O)NC(=O)CCCCNC(=O)[C@H](CC(N)=O)NC(=O)C2(CCCCC2)NC(=O)[C@H](Cc2ccc(O)c(C(=O)O)c2)NC1=O` (stereo partly drawn), the half-inhibitory concentration (IC50) came to 212 µM.

With `CC(C)C[C@@H]1NC(=O)[C@H](CC(C(=O)O)C(=O)O)NC(=O)C[S+]([O-])C[C@@H](C(N)=O)NC(=O)CCNC(=O)[C@H](CC(N)=O)NC(=O)C2(CCCCC2)NC(=O)[C@H](Cc2ccc(O)c(N)c2)NC1=O` (stereo partly drawn), the IC50 came to 0.36 µM.

`CC(C)C[C@@H]1NC(=O)[C@H](CCCC(=O)O)NC(=O)C[S+]([O-])C[C@H](C(N)=O)NC(=O)CCCCNC(=O)[C@H](CC(N)=O)NC(=O)C2(CCCCC2)NC(=O)[C@H](Cc2ccc(O)c([N+](=O)[O-])c2)NC1=O` (stereo partly drawn): the half-maximal inhibitory concentration (IC50) worked out at 265 µM.

For `COc1cc(C[C@@H]2NC(=O)[C@H](CC(C)C)NC(=O)[C@H](CCCC(=O)O)NC(=O)CSC[C@@H](C(N)=O)NC(=O)CCCCNC(=O)[C@H](CC(N)=O)NC(=O)C3(CCCCC3)NC2=O)ccc1O` ({CH2CO}-[Aad]L[Tyr(3-OMe)][Ac6c]N[Ava]C-NH2; thioether N-7), the IC50 is 245 µM.

`CC(C)C[C@@H]1NC(=O)[C@H](CC(C(=O)O)C(=O)O)NC(=O)CSC[C@@H](C(N)=O)NC(=O)[C@H](CC(N)=O)NC(=O)C2(CCCCC2)NC(=O)[C@H](Cc2ccc(O)c(N)c2)NC1=O` ({CH2CO}-[Gla]L[Tyr(3-NH2)][Ac6c]NC-NH2; thioether N-6): the IC50 was 22.5 µM.

Consider `CC(C)C[C@@H]1NC(=O)[C@H](CC(C(=O)O)C(=O)O)NC(=O)C[S+]([O-])C[C@H](C(N)=O)NC(=O)CCNC(=O)[C@H](CC(N)=O)NC(=O)C2(CCCCC2)NC(=O)[C@H](Cc2ccc(O)c(N)c2)NC1=O` (stereo partly drawn), for which the IC50 is 11.2 µM.

Regarding `CC(C)C[C@@H]1NC(=O)[C@H](CCCC(=O)O)NC(=O)CSC[C@@H](C(N)=O)NC(=O)CCCCNC(=O)[C@H](CC(N)=O)NC(=O)C2(CCCCC2)NC(=O)[C@H](Cc2ccc(O)c([N+](=O)[O-])c2)NC1=O` ({CH2CO}-[Aad]L[Tyr(3-NO2)][Ac6c]N[Ava]C-NH2; thioether N-7), the half-inhibitory concentration (IC50) worked out at 182 µM.

Consider `COc1cc(C[C@@H]2NC(=O)[C@H](CC(C)C)NC(=O)[C@H](CCCC(=O)O)NC(=O)C[S+]([O-])C[C@@H](C(N)=O)NC(=O)CCCCNC(=O)[C@H](CC(N)=O)NC(=O)C3(CCCCC3)NC2=O)ccc1O` (stereo partly drawn), for which the IC50 came out at 97 µM.

Turning to `COc1cc(C[C@@H]2NC(=O)[C@H](CC(C)C)NC(=O)[C@H](CCCC(=O)O)NC(=O)C[S+]([O-])C[C@H](C(N)=O)NC(=O)CCCCNC(=O)[C@H](CC(N)=O)NC(=O)C3(CCCCC3)NC2=O)ccc1O` (stereo partly drawn), the IC50 was above 1000 µM.

For `CC(C)C[C@@H]1NC(=O)[C@H](CCCC(=O)O)NC(=O)C[S+]([O-])C[C@@H](C(N)=O)NC(=O)CCCCNC(=O)[C@H](CC(N)=O)NC(=O)C2(CCCCC2)NC(=O)[C@H](Cc2ccc(O)c([N+](=O)[O-])c2)NC1=O` (stereo partly drawn), the half-maximal inhibitory concentration (IC50) stood at 25 µM.

As for `CC(C)C[C@@H]1NC(=O)[C@H](CCCC(=O)O)NC(=O)C[S+]([O-])C[C@@H](C(N)=O)NC(=O)CCCCNC(=O)[C@H](CC(N)=O)NC(=O)C2(CCCCC2)NC(=O)[C@H](Cc2ccc(O)c(C(=O)O)c2)NC1=O` (stereo partly drawn), the 50% inhibitory concentration (IC50) was determined as 16 µM.

In the case of `CC(C)C[C@@H]1NC(=O)[C@H](CCCC(=O)O)NC(=O)CSC[C@@H](C(N)=O)NC(=O)CCCCNC(=O)[C@H](CC(N)=O)NC(=O)C2(CCCCC2)NC(=O)[C@H](Cc2ccc(O)c(C(=O)O)c2)NC1=O` ({CH2CO}-[Aad]L[X1][Ac6c]N[Ava]C-NH2; thioether N-7), the IC50 worked out at 88 µM.

Consider `CC(C)C[C@@H]1NC(=O)[C@H](CCCC(=O)O)NC(=O)C[S+]([O-])C[C@H](C(N)=O)NC(=O)CCCCNC(=O)[C@H](CC(N)=O)NC(=O)C2(CCCCC2)NC(=O)[C@H](Cc2ccc(O)c(O)c2)NC1=O` (stereo partly drawn), for which the 50% inhibitory concentration (IC50) is 550 µM.

With `CC(C)C[C@@H]1NC(=O)[C@H](CC(C(=O)O)C(=O)O)NC(=O)CSC[C@@H](C(N)=O)NC(=O)CCNC(=O)[C@H](CC(N)=O)NC(=O)C2(CCCCC2)NC(=O)[C@H](Cc2ccc(O)c(N)c2)NC1=O` ({CH2CO}-[Gla]L[Tyr(3-NH2)][Ac6c]N[βAla]C-NH2; thioether N-7), the IC50 was 1.02 µM.

Take `CC(C)C[C@@H]1NC(=O)[C@H](CC(C(=O)O)C(=O)O)NC(=O)C[S+]([O-])C[C@@H](C(N)=O)NC(=O)CCCCNC(=O)[C@H](CC(N)=O)NC(=O)C2(CCCCC2)NC(=O)[C@H](Cc2ccc(O)c(N)c2)NC1=O` (stereo partly drawn): the 50% inhibitory concentration (IC50) was 0.058 µM.

Take `CC(C)C[C@@H]1NC(=O)[C@H](CC(C(=O)O)C(=O)O)NC(=O)C[S+]([O-])C[C@H](C(N)=O)NC(=O)CCCCNC(=O)[C@H](CC(N)=O)NC(=O)C2(CCCCC2)NC(=O)[C@H](Cc2ccc(O)c(N)c2)NC1=O` (stereo partly drawn): the IC50 is 1.55 µM.

On to `CC(C)C[C@@H]1NC(=O)[C@H](CC(C(=O)O)C(=O)O)NC(=O)C[S+]([O-])C[C@@H](C(N)=O)NC(=O)[C@H](CC(N)=O)NC(=O)C2(CCCCC2)NC(=O)[C@H](Cc2ccc(O)c(N)c2)NC1=O` (stereo partly drawn), for which the IC50 turned out to be 9.7 µM.

(Values after ChEMBL document CHEMBL1138179, “Discovery of a novel nonphosphorylated pentapeptide motif displaying high affinity for Grb2-SH2 domain by the utilization of 3'-substituted tyrosine derivatives” (J Med Chem, 2006).)
